“Also recorded” adds a separate entry of the source. Blank lines part the entries; values can stand above or below the compound they belong to.
Experiments:
[1] = target: DPP-4 (Homo sapiens, UniProt P27487); assay: biochemical; type: biochemical; conditions: for DPP-4 suppression activity (in words): human recombinant DPP-4; for IC50: Experimental PIC50, pIC50 = −log IC50, QSAR training set
[2] = tested on: high-fat diet-fed/streptozotocin (HFD/STZ) induced T2DM male albino mice; assay: Acute hypoglycemic activity, intraperitoneal glucose tolerance test; type: in vivo; conditions: IPGTT, diabetic mice, mean ±SD; for Blood glucose level (1 h): single dose 10 mg kg^−1, 1 h; for Blood glucose level (2 h): single dose 10 mg kg^−1, 2 h; for Blood glucose level (3 h): single dose 10 mg kg^−1, 3 h; for Blood glucose level (6 h): single dose 10 mg kg^−1, 6 h
Procedure, shortened: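 Diabetic male albino mice (high-fat diet-fed/streptozotocin-induced T2DM) received a single 10 mg kg−1 dose of test compound; the IPGTT was then run. Blood glucose (mg dl−1) was read at 1, 2, 3 and 6 h. The groups were normal control, untreated STZ-diabetic control and treated animals, with n = 4 per group. Values are mean ±SD.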

[3] = target: DPP-8 (Homo sapiens, UniProt Q6V1X1); assay: In vitro DPP-8 selectivity assay, fluorescence-based; type: biochemical
DPP-8, sequence (Q6V1X1 whole entry): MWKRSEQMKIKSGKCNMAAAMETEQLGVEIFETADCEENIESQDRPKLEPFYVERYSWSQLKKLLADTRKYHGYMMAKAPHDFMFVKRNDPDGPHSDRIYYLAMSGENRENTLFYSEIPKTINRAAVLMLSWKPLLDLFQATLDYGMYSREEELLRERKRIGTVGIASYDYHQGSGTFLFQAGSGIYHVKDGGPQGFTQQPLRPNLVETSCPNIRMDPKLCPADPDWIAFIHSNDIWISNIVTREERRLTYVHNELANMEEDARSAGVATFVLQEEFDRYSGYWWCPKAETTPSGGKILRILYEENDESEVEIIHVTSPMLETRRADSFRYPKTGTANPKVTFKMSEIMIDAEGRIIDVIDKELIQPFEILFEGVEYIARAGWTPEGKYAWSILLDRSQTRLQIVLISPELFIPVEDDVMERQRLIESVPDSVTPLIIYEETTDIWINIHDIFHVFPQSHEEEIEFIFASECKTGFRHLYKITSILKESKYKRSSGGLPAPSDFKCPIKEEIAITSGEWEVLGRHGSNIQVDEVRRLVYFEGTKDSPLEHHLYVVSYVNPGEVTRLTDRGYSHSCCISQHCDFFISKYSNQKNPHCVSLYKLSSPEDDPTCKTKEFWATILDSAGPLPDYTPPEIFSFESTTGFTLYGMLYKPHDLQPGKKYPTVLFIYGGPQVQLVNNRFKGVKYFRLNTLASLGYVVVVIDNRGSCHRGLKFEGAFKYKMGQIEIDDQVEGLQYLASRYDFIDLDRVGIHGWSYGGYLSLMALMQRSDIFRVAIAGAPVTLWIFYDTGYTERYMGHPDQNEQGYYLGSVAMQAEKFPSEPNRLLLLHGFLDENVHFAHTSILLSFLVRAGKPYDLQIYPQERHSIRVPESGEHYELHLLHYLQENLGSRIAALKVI

[4] = target: DPP-9 (Homo sapiens, UniProt Q86TI2); assay: In vitro DPP-9 selectivity assay, fluorescence-based; type: biochemical
DPP-9, sequence (Q86TI2 whole entry): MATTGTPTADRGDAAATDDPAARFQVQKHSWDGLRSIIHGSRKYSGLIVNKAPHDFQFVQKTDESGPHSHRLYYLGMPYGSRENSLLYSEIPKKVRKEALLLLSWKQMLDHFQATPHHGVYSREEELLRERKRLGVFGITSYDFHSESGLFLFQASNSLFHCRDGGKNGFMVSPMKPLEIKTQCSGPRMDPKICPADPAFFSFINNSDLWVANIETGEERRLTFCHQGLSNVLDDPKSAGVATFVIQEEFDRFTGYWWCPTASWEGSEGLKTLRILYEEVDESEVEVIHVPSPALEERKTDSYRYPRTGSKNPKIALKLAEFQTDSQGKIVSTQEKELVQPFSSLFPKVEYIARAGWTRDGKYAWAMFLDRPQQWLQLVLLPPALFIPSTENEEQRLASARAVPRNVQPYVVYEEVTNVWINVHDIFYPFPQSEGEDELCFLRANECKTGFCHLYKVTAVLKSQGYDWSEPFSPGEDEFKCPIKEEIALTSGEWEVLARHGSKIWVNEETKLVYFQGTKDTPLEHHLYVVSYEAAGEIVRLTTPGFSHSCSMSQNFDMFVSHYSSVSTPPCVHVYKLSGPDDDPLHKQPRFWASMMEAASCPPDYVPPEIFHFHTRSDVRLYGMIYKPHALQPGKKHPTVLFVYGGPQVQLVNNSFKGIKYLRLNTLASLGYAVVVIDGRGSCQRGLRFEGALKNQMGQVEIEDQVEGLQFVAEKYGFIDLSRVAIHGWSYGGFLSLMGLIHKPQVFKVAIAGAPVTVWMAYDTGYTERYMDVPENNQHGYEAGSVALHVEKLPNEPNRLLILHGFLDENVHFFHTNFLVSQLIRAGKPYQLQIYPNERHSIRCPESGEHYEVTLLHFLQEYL

[5] = tested on: normal hTERT-RPE1 cell line; assay: Cytotoxicity bioassay; type: cell-based; conditions: MTT

DPP-4, sequence (P27487 whole entry): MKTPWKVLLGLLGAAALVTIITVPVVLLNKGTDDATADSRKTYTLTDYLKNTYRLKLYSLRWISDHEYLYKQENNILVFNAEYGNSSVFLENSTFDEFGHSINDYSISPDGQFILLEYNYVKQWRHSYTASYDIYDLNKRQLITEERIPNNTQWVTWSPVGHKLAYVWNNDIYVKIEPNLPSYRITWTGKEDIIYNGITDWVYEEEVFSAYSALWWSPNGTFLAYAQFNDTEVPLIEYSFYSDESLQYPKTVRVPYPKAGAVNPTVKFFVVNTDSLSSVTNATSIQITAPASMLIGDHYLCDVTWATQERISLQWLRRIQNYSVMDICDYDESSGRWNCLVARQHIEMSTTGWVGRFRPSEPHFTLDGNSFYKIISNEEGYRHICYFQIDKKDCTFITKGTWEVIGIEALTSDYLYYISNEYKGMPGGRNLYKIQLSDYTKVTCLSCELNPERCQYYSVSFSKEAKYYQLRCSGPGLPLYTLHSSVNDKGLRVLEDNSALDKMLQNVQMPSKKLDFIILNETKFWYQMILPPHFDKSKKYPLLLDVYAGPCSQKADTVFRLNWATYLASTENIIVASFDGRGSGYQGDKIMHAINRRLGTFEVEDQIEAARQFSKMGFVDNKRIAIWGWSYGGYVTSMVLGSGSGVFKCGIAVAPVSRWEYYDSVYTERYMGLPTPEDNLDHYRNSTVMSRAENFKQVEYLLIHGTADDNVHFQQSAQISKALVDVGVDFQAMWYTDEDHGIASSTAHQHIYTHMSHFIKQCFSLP

DPP-4 suppression activity (in words) [1]: inactive; also recorded: completely lost
SMILES: Cn1c(=O)c(=O)n(C)c2cc(S(=O)(=O)Nc3nccs3)ccc21 [Compound 6a, 1,4-Dimethyl-2,3-dioxo-N-(thiazol-2-yl)-1,2,3,4-tetrahydroquinoxaline-6-sulfonamide]

SMILES: CC(=O)c1ccc(NS(=O)(=O)c2ccc3c(c2)n(C)c(=O)c(=O)n3C)cc1 [Compound 6b, N-(4-Acetylphenyl)-1,4-dimethyl-2,3-dioxo-1,2,3,4-tetrahydroquinoxaline-6-sulfonamide]
Blood glucose level (1 h) [2]: 235.64 ± 4.25 mg/dL
Blood glucose level (2 h) [2]: 127.33 ± 7.15 mg/dL
Blood glucose level (3 h) [2]: 95.67 ± 6.21 mg/dL
Blood glucose level (6 h) [2]: 96.24 ± 4.29 mg/dL

SMILES: Cn1c(=O)c(=O)n(C)c2cc(S(=O)(=O)Nc3ccc(C(=O)O)cc3)ccc21 [Compound 6c, 4-(1,4-Dimethyl-2,3-dioxo-1,2,3,4-tetrahydroquinoxaline-6-sulfonamido)benzoic acid]
Blood glucose level (1 h) [2]: 220.59 ± 5.12 mg/dL
Blood glucose level (2 h) [2]: 125.31 ± 3.47 mg/dL
Blood glucose level (3 h) [2]: 90.68 ± 3.45 mg/dL
Blood glucose level (6 h) [2]: 90.06 ± 7.25 mg/dL

SMILES: Cn1c(=O)c(=O)n(C)c2cc(S(=O)(=O)Nc3ccc(F)cc3)ccc21 [Compound 6d, N-(4-Fluorophenyl)-1,4-dimethyl-2,3-dioxo-1,2,3,4-tetrahydroquinoxaline-6-sulfonamide]
Blood glucose level (1 h) [2]: 226.33 ± 6.34 mg/dL
Blood glucose level (2 h) [2]: 120.08 ± 4.11 mg/dL
Blood glucose level (3 h) [2]: 99.33 ± 1.29 mg/dL
Blood glucose level (6 h) [2]: 93.33 ± 6.11 mg/dL

IC50 [1]: 0.724 nM
SMILES: Cn1c(=O)c(=O)n(C)c2cc(S(=O)(=O)Nc3ccc(Br)cc3)ccc21 [Compound 6e, N-(4-Bromophenyl)-1,4-dimethyl-2,3-dioxo-1,2,3,4-tetrahydroquinoxaline-6-sulfonamide]
Blood glucose level (1 h) [2]: 222.09 ± 4.85 mg/dL
Blood glucose level (2 h) [2]: 125.04 ± 3.26 mg/dL
Blood glucose level (3 h) [2]: 95.28 ± 4.55 mg/dL
Blood glucose level (6 h) [2]: 92.17 ± 8.45 mg/dL

SMILES: Cn1c(=O)c(=O)n(C)c2cc(S(=O)(=O)Nc3ccccc3S)ccc21 [Compound 6f, N-(2-Mercaptophenyl)-1,4-dimethyl-2,3-dioxo-1,2,3,4-tetrahydroquinoxaline-6-sulfonamide]
Blood glucose level (1 h) [2]: 218.00 ± 4.26 mg/dL
Blood glucose level (2 h) [2]: 118.07 ± 8.21 mg/dL
Blood glucose level (3 h) [2]: 97.09 ± 6.39 mg/dL
Blood glucose level (6 h) [2]: 93.25 ± 7.49 mg/dL

folds more potent DPP-4 inhibitory effect than Linagliptin [1]: 1.2–1.6 folds
IC50 [1]: 0.617 nM
SMILES: Cn1c(=O)c(=O)n(C)c2cc(S(=O)(=O)Nc3ccc(S(N)(=O)=O)cc3)ccc21 [Compound 7a, 1,4-Dimethyl-2,3-dioxo-N-(4-sulfamoylphenyl)-1,2,3,4-tetrahydroquinoxaline-6-sulfonamide]
Blood glucose level (1 h) [2]: 251.29 ± 2.80 mg/dL
Blood glucose level (2 h) [2]: 138.16 ± 9.23 mg/dL
Blood glucose level (3 h) [2]: 122.08 ± 3.31 mg/dL
Blood glucose level (6 h) [2]: 99.25 ± 4.35 mg/dL

IC50 [3]: > 100000 nM
selectivity towards DPP-4 inhibition over DPP-8/9 ([3]; DPP-4 versus DPP-8/9): > 1000 folds
IC50 [4]: > 100000 nM
SMILES: CC(=O)NNS(=O)(=O)c1ccc2c(c1)n(C)c(=O)c(=O)n2C [Compound 9a, N′-Acetyl-1,4-dimethyl-2,3-dioxo-1,2,3,4-tetrahydroquinoxaline-6-sulfonohydrazide]
Blood glucose level (1 h) [2]: 237.40 ± 3.15 mg/dL
Blood glucose level (2 h) [2]: 115.11 ± 4.25 mg/dL
Blood glucose level (3 h) [2]: 97.12 ± 8.37 mg/dL
Blood glucose level (6 h) [2]: 85.23 ± 1.69 mg/dL
Inhibition% of normal hTERT-RPE1 cells [5]: 20%

SMILES: Cn1c(=O)c(=O)n(C)c2cc(S(=O)(=O)NNC(=O)CCl)ccc21 [Compound 9b, N′-(2-Chloroacetyl)-1,4-dimethyl-2,3-dioxo-1,2,3,4-tetrahydroquinoxaline-6-sulfono hydrazide]
Blood glucose level (1 h) [2]: 223.89 ± 3.85 mg/dL
Blood glucose level (2 h) [2]: 118.12 ± 5.95 mg/dL
Blood glucose level (3 h) [2]: 89.12 ± 4.21 mg/dL
Blood glucose level (6 h) [2]: 85.25 ± 2.12 mg/dL

SMILES: Cn1c(=O)c(=O)n(C)c2cc(S(=O)(=O)NNC(=O)c3ccccc3)ccc21 [Compound 9c, N′-Benzoyl-1,4-dimethyl-2,3-dioxo-1,2,3,4-tetrahydroquinoxaline-6-sulfonohydrazide]
Blood glucose level (1 h) [2]: 235.40 ± 3.85 mg/dL
Blood glucose level (2 h) [2]: 120.11 ± 2.35 mg/dL
Blood glucose level (3 h) [2]: 96.68 ± 4.25 mg/dL
Blood glucose level (6 h) [2]: 80.16 ± 5.01 mg/dL

SMILES: Cn1c(=O)c(=O)n(C)c2cc(S(=O)(=O)NNC(=O)NCc3ccccc3)ccc21 [Compound 10b, N-Benzyl-2-((1,4-dimethyl-2,3-dioxo-1,2,3,4-tetrahydroquinoxalin-6-yl)sulfonyl)hydrazine-1-carboxamide]
Blood glucose level (1 h) [2]: 228.71 ± 3.85 mg/dL
Blood glucose level (2 h) [2]: 120.09 ± 3.35 mg/dL
Blood glucose level (3 h) [2]: 90.66 ± 5.35 mg/dL
Blood glucose level (6 h) [2]: 85.66 ± 4.10 mg/dL

SMILES: Cn1c(=O)c(=O)n(C)c2cc(S(=O)(=O)NNC(=O)NC(=O)c3ccccc3)ccc21 [Compound 10c, N-Benzoyl-2-((1,4-dimethyl-2,3-dioxo-1,2,3,4-tetrahydroquinoxalin-6-yl)sulfonyl)hydrazine-1-carboxamide]
Blood glucose level (1 h) [2]: 225.65 ± 3.85 mg/dL
Blood glucose level (2 h) [2]: 155.33 ± 2.78 mg/dL
Blood glucose level (3 h) [2]: 137.34 ± 9.48 mg/dL
Blood glucose level (6 h) [2]: 104.08 ± 3.35 mg/dL

SMILES: Cn1c(=O)c(=O)n(C)c2cc(S(=O)(=O)NNC(=O)Nc3ccc(Cl)cc3)ccc21 [Compound 10d, N-(4-Chlorophenyl)-2-((1,4-dimethyl-2,3-dioxo-1,2,3,4-tetrahydroquinoxalin-6-yl)sulfonyl)hydrazine-1-carboxamide]
DPP-4 suppression activity (in words) [1]: inactive; also recorded: completely lost the activity

SMILES: Cn1c(=O)c(=O)n(C)c2cc(S(=O)(=O)NNC(=S)NC3CCCCC3)ccc21 [Compound 10f, N-Cyclohexyl-2-((1,4-dimethyl-2,3-dioxo-1,2,3,4-tetrahydroquinoxalin-6-yl)sulfonyl)hydrazine-1-carbothioamide]
Blood glucose level (1 h) [2]: 237.33 ± 3.85 mg/dL
Blood glucose level (2 h) [2]: 127.33 ± 4.23 mg/dL
Blood glucose level (3 h) [2]: 100.06 ± 6.29 mg/dL
Blood glucose level (6 h) [2]: 89.66 ± 2.27 mg/dL

SMILES: COc1ccc(NC(=S)NNS(=O)(=O)c2ccc3c(c2)n(C)c(=O)c(=O)n3C)cc1 [Compound 10h, 2-((1,4-Dimethyl-2,3-dioxo-1,2,3,4-tetrahydroquinoxalin-6-yl)sulfonyl)-N-(4-methoxyphenyl)hydrazine-1-carbothioamide]
DPP-4 suppression activity (in words) [1]: inactive; also recorded: completely lost the activity

SMILES: CC#CCn1c(N2CCC[C@@H](N)C2)nc2c1c(=O)n(Cc1nc(C)c3ccccc3n1)c(=O)n2C [Linagliptin, reference compound]
Blood glucose level (1 h) [2]: 220.01 ± 3.85 mg/dL
Blood glucose level (2 h) [2]: 120.89 ± 1.76 mg/dL
Blood glucose level (3 h) [2]: 85.11 ± 2.39 mg/dL
Blood glucose level (6 h) [2]: 85.00 ± 5.15 mg/dL

Source: publication PMC9043576 (RSC Advances, 2021)
